Screening data from PubChem BioAssay.
bIAP act – increases bovine intestinal alkaline phosphatase activity. activation factor at 20 µM. AID 1016. hit rate 0.17% among 200,000. purified bovine IAP, CDP-star luminescence, 30 min; hits give high values; fold of DMSO-control signal, blank-subtracted;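 active = activation factor of 2 or more at 20 µM, a signal rise over negative controls twice the positive control's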
mIAP activ – increases mouse intestinal alkaline phosphatase activity | muIAP, CDP-Star luminescence, 30 min; hits give high values; 1 = vehicle-only enzyme signal, 0 = enzyme-free wells | hit rate 0.24% among 330,000 | activation factor at 10 µM;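 active = activation factor of at least 2 at 20 µM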
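Assay system: mouse IAP enzyme / Compound: DMSO-dissolved test compounds / Timing: 30 min, room temperature / Measured by: luminescence from enzymatic CDP-Star hydrolysis / Control set: DMSO-only wells, enzyme-free buffer wells as negative control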
mIAP inh – blocks mouse intestinal alkaline phosphatase. purified mouse IAP, CDP-Star luminescence, 30 min. AID 2806. hit rate 0.2% among 330,000. inhibition, % at 10 µM;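 active = inhibition of at least 40% at 10 µM in the primary screen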;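 also: plate controls were DMSO with enzyme for no effect and no enzyme wells for full effect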
hIAP act – increases human intestinal alkaline phosphatase activity | P09923 | purified human IAP, CDP-Star luminescence, 30 min; hits give high values; 1 = vehicle-only enzyme, 0 = enzyme-free background | activation factor at 10 µM | hit rate 0.16% among 330,000;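 active = activation factor of the enzyme at least 2-fold when tested at 20 µM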
Target sequence (P09923 whole entry, looked up): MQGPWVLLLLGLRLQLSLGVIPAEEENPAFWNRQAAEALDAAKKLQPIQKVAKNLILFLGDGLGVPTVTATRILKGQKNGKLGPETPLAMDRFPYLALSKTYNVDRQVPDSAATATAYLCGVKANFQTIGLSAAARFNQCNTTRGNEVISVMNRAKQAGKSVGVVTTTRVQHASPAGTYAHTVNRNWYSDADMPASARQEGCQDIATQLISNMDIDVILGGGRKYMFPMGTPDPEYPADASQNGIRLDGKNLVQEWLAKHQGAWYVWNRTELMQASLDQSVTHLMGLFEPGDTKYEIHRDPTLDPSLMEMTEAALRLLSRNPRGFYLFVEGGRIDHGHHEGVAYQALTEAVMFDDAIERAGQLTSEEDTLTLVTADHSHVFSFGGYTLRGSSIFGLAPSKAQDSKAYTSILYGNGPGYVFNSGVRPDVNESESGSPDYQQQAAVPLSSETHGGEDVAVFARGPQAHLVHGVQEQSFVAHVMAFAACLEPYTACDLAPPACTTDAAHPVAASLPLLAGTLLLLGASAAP
hIAP inh – blocks human intestinal alkaline phosphatase | P09923 | purified IAP, CDP-Star luminescence, 30 min | inhibition, % at 10 µM | hit rate 0.12% among 330,000 | AID 2544;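 active = inhibition reaching a set limit with compound at 10 µM in the primary screen, cut at about 35% in these data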;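 also: plate controls were DMSO wells with enzyme for no effect and no-enzyme buffer wells for full effect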
bIAP inhibitor – blocks bovine intestinal alkaline phosphatase activity | inhibition, % at 20 µM | 190,000 tested, under 10 active | purified bovine IAP, CDP-star luminescence, 30 min;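 active = over 50% inhibition of intestinal alkaline phosphatase at 20 µM in the single-dose screen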
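test system = bovine IAP enzyme | medium = DEA buffer 100 mM, pH 9.8, with MgCl2 1.0 mM, ZnCl2 0.02 mM | detection = luminescence | dosing = single compound dose of 20 µM, 2% DMSO final | incubation = 30 min reaction at room temperature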
Active calls of the source: *; i = inactive; x = no result given. An excerpt weighted towards active compounds, which were near 0.79% of everything screened.

SMILES	bIAP act	mIAP activ	mIAP inh	hIAP act	hIAP inh	bIAP inhibitor
O=C(CCCCO)CCCCCCCC[C@H]1N[C@H](CO)[C@H](O)[C@@H]1O[C@@H]1O[C@H](CO)[C@@H](O)[C@H](O)[C@H]1O	0.9	0.985	1.5	1.13	-12.7	9.6
CC(C)(C)NC(=O)C(c1ccc(F)cc1)N(Cc1ccccc1Cl)C(=O)c1ccn[nH]1 (stereo unspecified)	2.1*	1.11	-11.2	1.51	-51.3	-111.7
COc1cccc(-c2nc(CS(=O)(=O)CC(=O)Nc3ccccc3C)c(C)o2)c1	x	1.03	-3.4	1.32	-31.9	x
Cc1ccc(SCCNC(=S)Nc2ccc(C)c(C)c2)cc1	0.9	2.79*	-178.7	1.11	-10.7	7.6
Cc1c(CCOC(=O)C23CC4CC(CC(C)(C4)C2)C3)sc[n+]1CC(=O)c1ccccc1	0.7	0.574	42.6*	0.843	15.7	28.8
CC(=O)N(C)c1ccc(NC(=O)C(Sc2ccccc2)c2ccccc2)cc1 (stereo unspecified)	2.2*	1.45	-45.3	1.2	-19.9	-119.4
CCCCN(C(=S)Nc1ccc(F)cc1)c1c(N)n(CCC)c(=O)[nH]c1=O	1	1.07	-7.5	0.971	2.9	0.0
CSc1ncccc1C(=O)OCC(=O)NCc1ccccc1	x	1.12	-11.6	0.994	0.6	x
CCc1cc(Cn2nc(-c3ccccc3)cc2C(=O)NCc2cccs2)on1	x	3.58*	-257.9	1.05	-4.7	x
CCOc1ccc(C(=O)N/N=C/c2ccccc2[N+](=O)[O-])cc1	2*	1.1	-10.1	1.12	-12.5	-101.4
Cc1ccc(SCCNC(=S)Nc2ccccc2)cc1	0.6	2.15*	-115.3	1.27	-27.2	37.1
Cc1ccc(S(=O)(=O)N2CCOCC2)cc1C(=O)OCC(=O)Nc1ccc2c(c1)OCO2	1	1.04	-3.9	1.06	-6.3	3.7
Cc1ccc(NC(=O)C2CCN(S(=O)(=O)c3ccc(N4CCCC4=O)cc3)CC2)cc1Cl	x	2.63*	-162.7	1.81	-81.4	x
O=C(NCCCN1CCOCC1)c1nn(-c2ccccc2)c(=O)c2ccccc12	x	0.998	0.2	1.04	-4.5	x
Cc1ccc(NC(=S)NC(=O)C2CCC2)cc1C	x	0.952	4.8	1.01	-0.6	x
O=S1(=O)N=C(N/N=C/c2cccs2)c2ccccc21	x	0.917	8.3	0.808	19.2	x
Nc1nnnn1/N=C/c1ccco1	1	0.935	6.5	1.04	-4.5	1.5
COc1cc(/C=C2\CC/C(=C\c3cc(OC)c(O)c(OC)c3)C2=O)cc(OC)c1O	0.3	0.444	55.6*	0.79	21.0	x
O=C(C1CC(=O)N(c2ccc(Cl)cc2)C1)N1CCC(c2nc3ccccc3[nH]2)CC1 (stereo unspecified)	x	1.02	-2.3	1.07	-7.5	x
CCc1ccccc1NC(=O)CSc1nc2n[nH]c(C)c2c(=N)n1-c1ccc(OC)cc1	0.9	x	x	x	x	7.1
O=C(Cc1cccs1)NCCSc1c(-c2ccc(Cl)cc2)[nH]c2ccccc12	1.1	2.54*	-153.5	0.903	9.7	-5.4
O=C(N/N=C/C=C/c1ccccc1)c1n[nH]c2c1CCC2	1.4	1.07	-6.7	2.08*	-107.7	-38.6
NC1=NC2(CCN(Cc3ccccc3)CC2)n2c(nc3ccccc32)N1	3.5*	0.905	9.5	1.05	-5.2	-254.6
Cc1ccc(S(=O)(=O)N(CC(=O)Nc2cccc(N(C)S(C)(=O)=O)c2)c2ccc(Cl)c(Cl)c2)cc1	1.4	2.58*	-158.0	1.14	-14.2	-35.5
CCN(CC)S(=O)(=O)c1ccc(N2CCN(C)CC2)c(NC(=O)Nc2ccc(C)cc2)c1	x	2.01*	-100.7	1.77	-76.8	x
SMILES	bIAP act	mIAP activ	mIAP inh	hIAP act	hIAP inh	bIAP inhibitor
COc1ccc(C(C(=O)NC2CCCC2)N(Cc2ccc(C)cc2)C(=O)c2ccn[nH]2)cc1OC (stereo unspecified)	2.7*	1.87	-86.8	1.01	-1.2	-174.8
CC(=O)OCCCN1c2ccccc2Nc2nnc(-c3ccccc3)cc21	27.8*	3.5*	-249.7	1.01	-1.5	i
CCOc1ccc(NC(=O)Nc2ccc3c(c2)N(C)C(=O)CS3)cc1	1	2.31*	-131.5	1.17	-17.4	-0.4
N#Cc1c(NC(=O)CSc2ncnc3sccc23)oc(-c2ccco2)c1-c1ccco1	1	0.302	69.8*	0.877	12.3	-2.0
O=C1CCN(Cc2nc(-c3ccc(Cl)cc3)no2)CCN1	1	0.967	3.3	0.914	8.6	-4.7
O=C(Nc1ccc(Br)cc1)Nc1ccccc1Cl	x	2*	-100.4	1.09	-8.7	x
CCOC(=O)c1sc(NC(=O)Nc2cccc(Cl)c2)cc1C	1	2.04*	-103.7	1.12	-11.6	-0.7
CCOC(=O)C1(Cc2ccc(OC)cc2)CCN(C(=O)c2cc(C)nn2C)CC1	x	1.08	-7.6	1.12	-12.3	x
N#CCC(=O)NNC(=S)NC(=O)C(c1ccccc1)c1ccccc1	1.6	0.905	9.5	1.53	-53.0	-64.3
NC(=O)C1CN(C(=O)c2nn(Cc3ccccc3)c(=O)c3ccccc23)c2ccccc2O1 (stereo unspecified)	x	0.903	9.7	0.916	8.4	x
O=C(OCCc1cc2ccccc2c(=O)o1)c1ccc(C(F)(F)F)cc1	x	0.893	10.7	0.826	17.4	x
CC(/C=C/c1ccco1)=N\NC(=O)c1cc(C)[nH]n1	1.2	0.591	40.9*	1.22	-22.4	-24.9
Cc1cc(Cl)ccc1NC(=S)NCc1ccccc1Cl	0.9	2.62*	-161.5	1.09	-9.6	8.4
Cc1noc(C)c1C(=O)Nc1ccc(S(=O)(=O)N2CCCCC2)cc1	x	0.989	1.1	1.29	-28.8	x
Cc1ncc(CN2CCN(C(C)C)C(CCO)C2)s1 (stereo unspecified)	1	0.966	3.4	1.02	-2.2	3.0
Cc1cc(C)nc(N2CCCC(C(=O)Nc3nc4ccc(S(C)(=O)=O)cc4s3)C2)n1 (stereo unspecified)	5.3*	0.961	3.9	0.934	6.6	-430.5
O=[N+]([O-])c1ccc(O)c(/C=N/n2cnc3ccccc32)c1	0.9	0.971	2.9	0.873	12.7	8.6
COc1ccccc1NC(=O)C1CC(C(C)C)OC1=O (stereo unspecified)	x	0.997	0.3	0.883	11.7	x
O=C(NC(=S)Nc1ccccc1N1CCOCC1)c1ccc(-c2cc(Cl)ccc2Cl)o1	3.9*	0.871	12.9	1.15	-15.2	-289.4
Cc1ccccc1-c1cc(C(=O)NCc2cccc(Br)c2)n(CC2CC(c3cccnc3)=NO2)n1 (stereo unspecified)	x	2*	-100.0	1.04	-4.1	x
CC(C)COc1ccc(CSCCNC(=S)Nc2ccccc2)cc1	0.6	2.44*	-144.3	1.03	-2.6	42.7
COc1ccc(O)c(C(=O)c2cnc3c(c2)c(C)nn3CCO)c1	x	0.948	5.2	0.903	9.7	x
CN(Cc1nc(Cc2cccc(C(F)(F)F)c2)no1)C1CC(C)(C)NC(C)(C)C1	1	1.1	-10.5	1.03	-3.5	-4.0
